This note sets out measurements from the EternaBench riboswitch data.

The test system of the data set is MS2 coat protein. Description: apparent Kd, MS2 coat protein; higher = weaker binding; RNA-MaP array; FMN 200 µM where present. The method, boiled down:
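Designs were transcribed by stalled E. coli RNA polymerase on Illumina sequencing-chip clusters. They were titrated with SNAP-549-labelled MS2 coat protein from 0.7 or 1.5 nM, doubling to 3 µM, in 100 mM Tris-HCl pH 7.5, 80 mM KCl, 4 mM MgCl2, BSA, DTT, yeast tRNA and Tween-20, without and then with constant ligand. The apparent Kd is the median of filtered per-cluster fits after normalisation of green signal to red-channel RNA signal and control-cluster median Fmax.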

Where [1] appears, read: designed as: OFF switch for flavin mononucleotide, no ligand.
Setting [2] is: ligand present: flavin mononucleotide, designed as: OFF switch for flavin mononucleotide.
Setting [3] is: designed as: ON switch for flavin mononucleotide, no ligand.
Where [4] appears, read: ligand present: flavin mononucleotide, designed as: ON switch for flavin mononucleotide.

In the case of “GGAUGACAAAGUCAUCCUAAACGAACAUGAGGAUCACCCAUGUAGGAUAUGCUACUGAAACAGUAGCAGAAGGACAUGUGCCUU”, the apparent Kd – broadly, a dissociation constant that holds for the conditions of the assay – by setting is: under setting [1], 31.1 nM; under setting [2], 211 nM.

In the case of “CGAUGUUGUGUCAGGAUAUGCGUUGCGAAAGCAAUGUAGAAGGGACAUGAGGAUCACCCAUGUUCUAACCAUCG”, the “apparent Kd” value is, setting by setting: under setting [1], 12.4 nM; under setting [2], 15.8 nM.

As to “CGCUAUUAUGUAGGAUAUACAUUUUUUAUGUAUGUAGAAGGACAUGAGGAUCACCCAUGUAAAUAAAUUUUAAUUAUCAUAGCG”, the “apparent Kd” value was 21.9 nM under setting [1] and 18.3 nM under setting [2].

For “CAGUACUGAGGAUAUACAUGAGGAUCACCCAUGUGUCCCUGCUAGGAAACUAGCAAUAGUAGAAGGCAGUACUG”, the “apparent Kd” value under setting [1] was determined as 17.7 nM and the “apparent Kd” value under setting [2] was found to be 199 nM.

With “AUAUCUUGUCGAGGAUAUGUUGUAUUGAUCUGAAAACAUGAGGAUCACCCAUGUAUACGGUGGGAACAGAAGGUGAAUGUAGAA”, the “apparent Kd” value is, setting by setting: under setting [1], 574 nM; under setting [2], 715 nM.

On to “CUGAUGUUAGGAUAUCAGGCCGUGCGCGAAGGCGGGCAGCAUGAGAAGGAACAUGAGGAUCACCCAUGUGACGA”, for which the “apparent Kd” value turned out to be 27.2 nM under setting [1] and 67.8 nM under setting [2].

On to “UAGGUUUGUAGUUACAUCCCUACACAGGAUAUGGGUAGUUACAUGAGGAUCACCCAUGUUCGAACUCAGAAGGGUGGAUCGUUA”, for which the “apparent Kd” value under setting [3] stood at 170 nM and the “apparent Kd” value under setting [4] is 13.8 nM.

For the sequence “AACAGUAGAGGAUAUACAUGAGGAUCACCCAUGUGAGAAUUAAGUGGCGUACCACUAAGUAGAAGGCUACUGGA”, the “apparent Kd” value under setting [1] worked out at 96.9 nM and the “apparent Kd” value under setting [2] was found to be 235 nM.

Turning to “AGUCAUGUCCGAGGAUAUGAUGCCGGUUUCUGCAAGCCAACGCGCCCGGCCUCAGAAGGCGGACAUGAGGAUCACCCAUGUAUC”, the “apparent Kd” value is, setting by setting: under setting [1], 64.9 nM; under setting [2], 12.2 nM.

Regarding “GUGGUCAGACAUGAGGAUCACCCAUGUGGAAUAAAUAACAGACAGGAUAUCAAAUAUAGGAUAUAUGAGAAGGGUCGAUUGGUG”, the “apparent Kd” value was 99.5 nM under setting [3] and 84.3 nM under setting [4].

On to “GACAUUGGCAAGAAGGCAAACAUGAGGAUCACCCAUGUUCUGUAUGUAUUUUGAGGAUAUUGCCAAUGUAUGUGGAUCACCCAA”, for which the “apparent Kd” value runs as follows: under setting [1], 8.91 nM; under setting [2], 10.1 nM.

Regarding “AAGAAGUCAGGAUAUGCUGCUCGUCACUUGCGUGAUGAGUAGCAGAAGGGACAUGAGGAUCACCCAUGUAAAGC”, the “apparent Kd” value was determined as 44 nM under setting [1] and 52.4 nM under setting [2].

With “GUGUACAGAGGAUAUACAAUAGGAGUUACGAAAGUAACUUCACAUGAGGAUCACCCAUGUAGAAGGCUGUACAC”, the “apparent Kd” value is, setting by setting: under setting [1], 18.1 nM; under setting [2], 37.8 nM.

Regarding “AAAACGGCGCAUCCCGCGCCAACUACAGAAGGCCAACAUGAGGAUCACCCAUGUACAAACUAGAUGGAGGAUAUGUAGGUUCUA”, the “apparent Kd” value is, setting by setting: under setting [3], 5.18 nM; under setting [4], 4.2 nM.

“GUAGCAUACCGAGGAUAUUCAAAUAAUAAAUAAACAUGAGGAUCACCCAUGUGGCGAAAGCCUAGGGAGAAGGCGGAAUGCUAC”: the “apparent Kd” value stood at 48.2 nM under setting [3] and 16.9 nM under setting [4].

For the sequence “UGUGUGAGACAGGAUAUGCUGGAUGAGAGGCGGGUAGAAGGGUCUACAUGAGGAUCACCCAUGUGGCCGGUUGG”, the “apparent Kd” value stood at 17 nM under setting [1] and 16.9 nM under setting [2].

Take “GUUUCGUGAGGAUAUGUGGCUUCGAUCGUGCGAAAAAGGCUACAGAAGGCACAUGAGGAUCACCCAUGUUCCUC”: the “apparent Kd” value under setting [1] is 119 nM and the “apparent Kd” value under setting [2] was found to be 568 nM.

Consider “CUCAAGUCAGGAUAUCCAGCUGUGUUCCGGGACUCGUAGUUGGAGAAGGGACAUGAGGAUCACCCAUGUCAGCC”, for which the “apparent Kd” value by setting is: under setting [1], 32.3 nM; under setting [2], 67.8 nM.

“AGUUACAGGAUAGGAUAUGGCGUGACAUGGCUGCCAGAAGGAUCCUCGGGAACAUGAGGAUCACCCAUGUGACCGUGUCGAGUC”: the “apparent Kd” value runs as follows: under setting [3], 126 nM; under setting [4], 170 nM.

For “AGUCUGCUAGGAUAUACAUGAGGAUCACCCAUGUCUAUCAAAAGACUAUUAACCUGGUGUAGAAGGAGCUUGUA”, the “apparent Kd” value worked out at 11.1 nM under setting [1] and 12.5 nM under setting [2].

As to “AUAAAUGAGGAGGAUAUCGAAUCGGAAACGAUUCGAGAAGGCCUAACAUGAGGAUCACCCAUGUUCCUUAAAUA”, the “apparent Kd” value under setting [1] was 28.8 nM and the “apparent Kd” value under setting [2] was determined as 42.2 nM.

In the case of “AACUAAGUAUUAAUGGUGUCUGACAGAAGGCAAUAGAAUGAGACCGACAUGAGGAUCACCCAUGUUGAGGAUAUGUCUAGCUAC”, the “apparent Kd” value came out at 6.33 nM under setting [1] and 7.27 nM under setting [2].

Consider “AAAUUGUGAGGAUAUCAGGUGUGCUAGCGUACUGGUACAUCUGAGAAGGCACAUGAGGAUCACCCAUGUUUCUU”, for which the “apparent Kd” value by setting is: under setting [1], 16.1 nM; under setting [2], 44.2 nM.

Consider “GUGUACAGAGGAUAUACACGAGUAGUUACGAAAGUAACUAUACAUGAGGAUCACCCAUGUAGAAGGCUGUACAC”, for which the “apparent Kd” value worked out at 19.1 nM under setting [1] and 30.5 nM under setting [2].

As to “AUGCCUUAUGUAGGAUAUGCAUAGCAUUGCUAUGCAGAAGGACAUGAGGAUCACCCAUGUAUGUAUUCCAUACAUAUCUGGCAU”, the “apparent Kd” value reads like this: under setting [1], 29.5 nM; under setting [2], 343 nM.

With “GAGCUUGAUGAGAAGGGUUACAUGAGGAUCACCCAUGUCGACCUUGGCGUAACAGGAUAUCAUCGGGCUCUGUGCGUUGACCCA”, the “apparent Kd” value amounted to 23.7 nM under setting [1] and 120 nM under setting [2].

Take “CUAUAUAAUACCUCAUGUACAUGAGGAUCACCCAUGUUAACUAAGGAUAUAUUUAUAUUAAUAAAGUAGAAGGUAGUACUAUUU”: the “apparent Kd” value under setting [1] is 23.4 nM and the “apparent Kd” value under setting [2] was determined as 18.8 nM.

With “UCCAAACAUGAGGAUCACCCAUGUGAGGAUAUGAUACUAUGUACUUCGGUACAUAGUAUCAGAAGGCACAUCCA”, the “apparent Kd” value by setting is: under setting [1], 13.6 nM; under setting [2], 22.2 nM.

In the case of “AAUAAACUCACAGGAUAUAGCAGAGAUCGCGUGAACUUACAGGCGACGAUGCUAGAAGGGUGACCACAUGAGGAUCACCCAUGU”, the “apparent Kd” value stood at 673 nM under setting [3] and 120 nM under setting [4].

In the case of “CAUGUCCUCACAGGAUAUGCAAUGUAUUUCAUUGCAGAAGGGUGAAUACAUGAGGAUCACCCAUGUGGACAUGAUAUAUUUAAU”, the “apparent Kd” value under setting [3] came out at 725 nM and the “apparent Kd” value under setting [4] amounted to 77.8 nM.

With “CAUUAAUUCAUUAUAGUAAUUAUACAGGAUAUGUUACAUGAGGAUCACCCAUGUAUUCAUGGUAAACAGAAGGGUAAUACAAGA”, the “apparent Kd” value was 13.8 nM under setting [1] and 16.3 nM under setting [2].

In the case of “CGAUGUUAUGUCAGGAUAUGCGUUGCGAAAGCAAUGCAGAAGGGACAUGAGGAUCACCCAUGUCCUAACCAUCG”, the “apparent Kd” value was determined as 12.3 nM under setting [1] and 25.1 nM under setting [2].

In the case of “UUGUUACAUGAGGAUCACCCAUGUGAGGAUAUGGCCCGCCCGGCGUGUGCUGGUUUUGUCAGAAGGCGCGUGGG”, the “apparent Kd” value was 61.6 nM under setting [1] and 170 nM under setting [2].

As for “AAUAACAGAGGAUAUACUGUUUUAUGUGUUUAUUAUUUUGAACAUGAGGAUCACCCAUGUAGAAGGCUGAAUGA”, the “apparent Kd” value turned out to be 32.7 nM under setting [1] and 31.5 nM under setting [2].

Turning to “UUUACAUUACGAGGAUAUCAAUUAUUUCAUGUAUGAGAAGGCGUUAUUUUUACUACCUUACAUGAGGAUCACCCAUGUUUCAUU”, the “apparent Kd” value was 62.8 nM under setting [3] and 27.8 nM under setting [4].

Consider “AUCAGUACGUGAGGAUAUGCGUUACUGCGAAAGCAGUACGGUAAGAUCACAUGAGGAUCACCCAUGUAGAAGGCACGAACUGAU”, for which the “apparent Kd” value runs as follows: under setting [1], 18.9 nM; under setting [2], 37.5 nM.

For “UGAUCGAGAGAUCUUAGAUUCUGGUAGGAUAUACAUUAUGAAAAUUUUACAUGAGGAUCACCCAUGUAGAAGGACUAGAGUCUA”, the “apparent Kd” value under setting [1] was determined as 5.44 nM and the “apparent Kd” value under setting [2] was found to be 6.33 nM.

On to “GCCUCACAUGAGGAUCACCCAUGUCAGGAUAUAGGAGGCGGUAGAAAUCCUACCGCCGCUAGAAGGGACUGGCA”, for which the “apparent Kd” value reads like this: under setting [1], 42.8 nM; under setting [2], 90.7 nM.

For the sequence “ACGGUGGUCACAGGAUAUCCGGCACGCGUGCCCGGAGAAGGGUGACUCAGAACCACAUGAGGAUCACCCAUGUGCCUUGCCGUA”, the “apparent Kd” value runs as follows: under setting [3], 186 nM; under setting [4], 37.1 nM.

As to “UCGGCCGCUGGGUUGUACGAUGACAGAAGGGCACACCGGGUGCCGCACAUGAGGAUCACCCAUGUGCAGGAUAUGUCAUCCUGA”, the “apparent Kd” value under setting [1] came out at 11.1 nM and the “apparent Kd” value under setting [2] was determined as 8.25 nM.

Regarding “CGAUAGGACAGAGGAUAUACACAUGAGGAUCACCCAUGUGAUUUCAACGCGAAAGCGCCAAACAUGUAGAAGGCUGUCCUAUCG”, the “apparent Kd” value is 25.9 nM under setting [1] and 16.4 nM under setting [2].

Turning to “UGUCGGAGCAGAGGAUAUUACAUGAGGAUCACCCAUGUAUGAACAAAUAGCUGGAAACAGCAAUGUAAGAAGGCUGCUCCGACA”, the “apparent Kd” value under setting [1] is 5.82 nM and the “apparent Kd” value under setting [2] stood at 7.45 nM.

Consider “GCUCUGUCAGGAUAUCAGGCUGACGGAACUUGGCUGUUAGAUGAGAAGGGACAUGAGGAUCACCCAUGUAAAAU”, for which the “apparent Kd” value runs as follows: under setting [1], 33.8 nM; under setting [2], 34.8 nM.

Take “AUUAAACAUGAGGAUCACCCAUGUAAUAUUAUGGGAGGAUAUGCGAAUUUAAUUAAUUAAGCAGAAGGCCUAAUUA”: the “apparent Kd” value runs as follows: under setting [3], 108 nM; under setting [4], 19 nM.

Regarding “AUAUAUAGUGUGAGGAUAUGCUGGUCCUUGGAUCAGCAGAAGGCACAUGAGGAUCACCCAUGUAGUUAAAUAUA”, the “apparent Kd” value under setting [1] is 36 nM and the “apparent Kd” value under setting [2] was found to be 107 nM.

In the case of “AUAAGCUCGUCAGGAUAUACGUCACUGCUUCGGCAGUGAGGUAUGAUCACAUGAGGAUCACCCAUGUAGAAGGGACGAGCUUAU”, the “apparent Kd” value was 5.63 nM under setting [1] and 8.57 nM under setting [2].

Regarding “GGGUACAUCGGAGGAUAUCAUGUAAAUACAUGAGGAUCACCCAUGUCGAUGGAAACAUCGGAGAUUGAGAAGGCCGAUGUACCG”, the “apparent Kd” value is, setting by setting: under setting [3], 9.76 nM; under setting [4], 5.01 nM.

On to “AAUAAACACACAGGAUAUAGCAUCGUCGUUAUGAACUUAAUGACGACGAUGCUAGAAGGGUGAACACAUGAGGAUCACCCAUGU”, for which the “apparent Kd” value came to 211 nM under setting [3] and 35.6 nM under setting [4].
